Measured values: ChEMBL document CHEMBL1144710, “epigenetic multiple ligands: mixed histone/protein methyltransferase, acetyltransferase, and class III deacetylase (sirtuin) inhibitors” (J Med Chem, 2008)
Activity calls are given as the source filed them. Unless noted, the rule behind the calls is not given here.

Experiments:
[1] = target: T1, Histone-lysine N-methyltransferase SETD7 (Homo sapiens) (UniProt Q8WTS6); assay: Inhibition of human recombinant SET7 assessed as histone H3 protein methylation at 100 uM
T1 sequence (whole entry): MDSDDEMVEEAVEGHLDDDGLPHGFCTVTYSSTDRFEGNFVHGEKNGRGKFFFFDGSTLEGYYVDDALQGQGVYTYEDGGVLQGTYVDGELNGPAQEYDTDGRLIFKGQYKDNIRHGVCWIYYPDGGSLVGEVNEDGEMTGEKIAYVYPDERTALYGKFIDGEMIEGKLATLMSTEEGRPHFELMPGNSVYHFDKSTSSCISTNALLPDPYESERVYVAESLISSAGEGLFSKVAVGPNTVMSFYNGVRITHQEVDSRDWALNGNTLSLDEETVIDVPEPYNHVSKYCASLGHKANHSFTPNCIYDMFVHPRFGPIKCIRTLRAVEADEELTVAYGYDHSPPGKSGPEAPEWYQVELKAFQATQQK
Method in brief: (§1)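 Recombinant enzymes (0.2 µg) with substrate (0.5 µg: Npl3p for PRMT1, PABP1 for CARM1, histone H3 for SET7), 0.5 µM [3H]AdoMet and 100 µM compound in PBS pH 7.4 with 3.3% v/v DMSO, 90 min at 30 °C. Products separated by 10% SDS-PAGE, transferred to PVDF, detected by fluorography on film overnight.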

U-937 [2] = assay: Inhibition of histone H3R17 methylation in human U937 cells at 50 uM after 24 hrs; format: functional, cell-based
Method in brief: (§2)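 U937 cells treated at 50 µM for 24 h. Histones extracted with Triton buffer, then 0.2 M HCl overnight at 4 °C. 3–10 µg run on 15% SDS-PAGE and immunoblotted with anti-monomethyl-H3K4, monomethyl-H4R3 or dimethyl-H3R17 (1:500, overnight 4 °C), ECL detection. Loading controls: total H4 (H3K4), Ponceau Red (Arg marks).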

[3] = target: Protein arginine N-methyltransferase 1 (Homo sapiens) (UniProt Q99873); assay: Inhibition of human recombinant PRMT1 assessed as nuclear ribonucleoprotein Npl3p methylation at 100 uM; method in brief: as §1
Protein arginine N-methyltransferase 1 (Homo sapiens), sequence (Q99873 whole entry, looked up): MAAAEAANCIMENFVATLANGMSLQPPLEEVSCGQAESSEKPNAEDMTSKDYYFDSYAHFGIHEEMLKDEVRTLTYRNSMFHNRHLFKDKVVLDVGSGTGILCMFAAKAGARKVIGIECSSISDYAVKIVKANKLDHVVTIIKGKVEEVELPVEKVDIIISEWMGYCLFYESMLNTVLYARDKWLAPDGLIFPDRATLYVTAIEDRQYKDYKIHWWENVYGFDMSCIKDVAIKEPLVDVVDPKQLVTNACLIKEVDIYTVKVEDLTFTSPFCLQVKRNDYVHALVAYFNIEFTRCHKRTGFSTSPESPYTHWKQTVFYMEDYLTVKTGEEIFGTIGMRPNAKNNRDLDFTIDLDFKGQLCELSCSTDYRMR

[4] = target: Protein arginine N-methyltransferase 1 (Homo sapiens) (UniProt Q99873); assay: Inhibition of human recombinant PRMT1 assessed as histone H4 methylation at 50 uM
RmtA = RmtA (Emericella nidulans, UniProt Q5VLE3); assay: Inhibition of Aspergillus nidulans RmtA
RmtA, sequence (Q5VLE3 whole entry, the tested form may be a part): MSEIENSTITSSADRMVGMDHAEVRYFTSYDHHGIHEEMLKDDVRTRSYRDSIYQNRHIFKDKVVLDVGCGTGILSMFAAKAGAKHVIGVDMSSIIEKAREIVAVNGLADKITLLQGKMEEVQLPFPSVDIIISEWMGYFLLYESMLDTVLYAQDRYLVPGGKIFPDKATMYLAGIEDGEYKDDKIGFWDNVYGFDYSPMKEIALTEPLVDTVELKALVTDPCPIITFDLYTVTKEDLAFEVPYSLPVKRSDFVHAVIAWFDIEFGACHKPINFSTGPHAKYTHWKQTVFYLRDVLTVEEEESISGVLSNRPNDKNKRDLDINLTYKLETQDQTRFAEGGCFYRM
Method in brief: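 Enzyme was GST-RmtA fusion expressed in E. coli BL21 and glutathione-affinity purified (500 ng), preincubated with compound for 15 min at room temperature. Then 20 µg chicken erythrocyte core histones and 0.55 µCi [3H]AdoMet were added, 30 min at 30 °C. Stopped with 25% TCA, filtered, counted by liquid scintillation.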

U-937 [5] = assay: Cell cycle arrest in human U937 cells assessed as accumulation at G1/G2 phase at 25 uM after 30 hrs; format: functional, cell-based
Method in brief: (§3)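 U937 cells in RPMI with 10% fetal calf serum, HEPES and glutamine, kept at 200000 cells/mL; treated at 25 µM for 30 h, then the distribution across cell cycle phases was analysed.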

U-937 [6] = assay: Induction of granulocytic differentiation in human U937 cells assessed as CD11c expression at 1 uM after 30 hrs; format: functional
Method in brief: (§4)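 U937 cells treated for 30 h, then stained with PE-conjugated CD11c (PE mouse IgG1 as control) for 30 min at 4 °C in the dark and resuspended in PBS with PI (0.25 µg/mL). Read-out is percent CD11c-positive/PI-negative cells, with dead PI-positive cells excluded. Coloured compounds limited the top dose to 5 µM or lower.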

[7] = target: T2, Histone-arginine methyltransferase CARM1 (Homo sapiens) (UniProt Q86X55); assay: Inhibition of human recombinant CARM1 assessed as poly(A) binding protein 1 methylation at 100 uM; method in brief: as §1
T2 sequence (whole entry): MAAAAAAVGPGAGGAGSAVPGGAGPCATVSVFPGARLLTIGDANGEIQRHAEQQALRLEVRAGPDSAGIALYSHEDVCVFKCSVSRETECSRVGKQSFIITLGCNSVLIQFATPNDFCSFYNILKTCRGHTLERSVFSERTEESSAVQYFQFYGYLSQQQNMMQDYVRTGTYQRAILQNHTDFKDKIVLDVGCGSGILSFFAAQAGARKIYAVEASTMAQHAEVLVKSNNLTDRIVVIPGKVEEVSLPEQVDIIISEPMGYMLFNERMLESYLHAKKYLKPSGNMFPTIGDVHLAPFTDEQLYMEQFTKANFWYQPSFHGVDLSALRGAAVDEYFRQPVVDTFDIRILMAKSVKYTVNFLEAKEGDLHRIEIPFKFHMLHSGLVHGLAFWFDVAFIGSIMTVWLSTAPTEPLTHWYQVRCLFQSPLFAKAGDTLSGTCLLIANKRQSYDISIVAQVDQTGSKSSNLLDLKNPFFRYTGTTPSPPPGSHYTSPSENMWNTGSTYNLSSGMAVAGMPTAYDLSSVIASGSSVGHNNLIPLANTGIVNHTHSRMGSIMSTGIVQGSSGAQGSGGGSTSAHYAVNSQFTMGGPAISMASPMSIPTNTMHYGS

U-937 [8] = assay: Induction of apoptosis in human U937 cells at 25 uM after 30 hrs; format: functional
Method in brief: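 Apoptosis read as caspase 3 activation by FACS, in U937 cells (RPMI, 10% fetal calf serum, 200000 cells/mL) exposed to 25 µM for 30 h.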

U-937 [9] = assay: Inhibition of histone H3K4 methylation in human U937 cells at 50 uM after 24 hrs; format: functional, cell-based; method in brief: as §2
U-937 [10] = assay: Inhibition of human p300/CBP in U937 cells at 50 uM assessed as histone H3 acetylation; format: cell-based
Method in brief: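 Source was U937 nuclear extract (10 µg per assay) as p300/CBP HAT, with histone H3 substrate and compound at 50 µM or DMSO control for 90 min. Acetyl-H3 detected by indirect ELISA, quantified against acetylated H3 peptide standard curves, […].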

U-937 [11] = assay: Inhibition of histone H4R3 methylation in human U937 cells at 50 uM after 24 hrs; format: functional, cell-based; method in brief: as §2
[12] = target: T3, NAD-dependent protein deacetylase sirtuin-2 (Homo sapiens) (UniProt Q8IXJ6); assay: Inhibition of human SIRT2 at 25 uM
T3 sequence (whole entry): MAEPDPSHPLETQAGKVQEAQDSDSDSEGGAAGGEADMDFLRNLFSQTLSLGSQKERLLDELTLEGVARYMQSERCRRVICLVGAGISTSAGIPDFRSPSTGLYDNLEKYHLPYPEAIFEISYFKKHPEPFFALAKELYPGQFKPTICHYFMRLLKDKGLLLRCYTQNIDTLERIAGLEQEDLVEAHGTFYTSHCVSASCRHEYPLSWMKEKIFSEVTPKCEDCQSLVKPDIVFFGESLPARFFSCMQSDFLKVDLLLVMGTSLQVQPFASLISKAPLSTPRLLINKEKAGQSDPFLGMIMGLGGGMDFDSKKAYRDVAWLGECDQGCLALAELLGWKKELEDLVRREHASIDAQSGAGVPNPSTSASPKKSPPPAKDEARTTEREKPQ
Method in brief: (§5)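 Fluorescent two-stage assay. SIRT1 (1 U/well) or SIRT2 (5 U/well) with Fluor de Lys-SIRT1/2 substrate, NAD+ and compound at 25 µM, 37 °C for 2 h. Developer II containing nicotinamide then stopped the reaction and generated signal, read at ex 360/em 460 nm.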

[13] = target: T4, NAD-dependent protein deacetylase sirtuin-1 (Homo sapiens) (UniProt Q96EB6); assay: Inhibition of human SIRT1 at 25 uM; method in brief: as §5
T4 sequence (whole entry): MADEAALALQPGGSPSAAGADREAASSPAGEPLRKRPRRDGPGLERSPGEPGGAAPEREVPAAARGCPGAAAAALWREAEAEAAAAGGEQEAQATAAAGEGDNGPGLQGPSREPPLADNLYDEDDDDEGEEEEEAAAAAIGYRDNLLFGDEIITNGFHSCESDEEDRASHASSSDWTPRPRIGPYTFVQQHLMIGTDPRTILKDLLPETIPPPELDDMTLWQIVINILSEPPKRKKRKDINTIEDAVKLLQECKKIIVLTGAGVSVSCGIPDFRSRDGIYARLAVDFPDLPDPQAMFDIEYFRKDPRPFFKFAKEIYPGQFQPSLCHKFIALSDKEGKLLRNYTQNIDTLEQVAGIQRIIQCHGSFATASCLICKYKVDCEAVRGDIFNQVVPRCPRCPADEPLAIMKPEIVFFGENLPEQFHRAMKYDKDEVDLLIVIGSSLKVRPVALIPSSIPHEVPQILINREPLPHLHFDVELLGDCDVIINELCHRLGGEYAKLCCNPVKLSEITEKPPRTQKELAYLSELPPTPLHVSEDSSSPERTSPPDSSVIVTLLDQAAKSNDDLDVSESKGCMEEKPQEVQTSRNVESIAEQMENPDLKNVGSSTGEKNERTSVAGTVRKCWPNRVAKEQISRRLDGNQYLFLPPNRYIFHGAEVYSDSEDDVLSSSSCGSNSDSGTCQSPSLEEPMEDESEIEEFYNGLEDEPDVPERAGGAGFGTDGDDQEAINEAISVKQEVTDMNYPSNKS

U-937 [14] = assay: Induction of granulocytic differentiation in human U937 cells assessed as CD11c expression at 5 uM after 30 hrs; format: functional; method in brief: as §4
U-937 [15] = assay: Cell cycle arrest in human U937 cells assessed as accumulation at S/G2 phase at 25 uM after 30 hrs; format: functional, cell-based; method in brief: as §3
U-937 [16] = assay: Induction of granulocytic differentiation in human U937 cells assessed as CD11c expression at 25 uM after 30 hrs; format: functional; method in brief: as §4
U-937 [17] = assay: Induction of cell cycle arrest in human U937 cells at 25 uM after 30 hrs; format: functional, cell-based; method in brief: as §3

SMILES: O=C(/C=C/c1cc(Br)c(O)c(Br)c1)c1cccc(C(=O)/C=C/c2cc(Br)c(O)c(Br)c2)c1
- Activity [1]: Active
- Activity (U-937 [2]): Active
- Activity [3]: Active
- inhibition [4]: 60%
- IC50 (RmtA): 10 µM
- Activity (U-937 [5]): Active
- Activity (U-937 [6]): 38.8%
- Activity [7]: Active
- Activity (U-937 [8]): 42.6%
- Activity (U-937 [9]): Active
- inhibition (U-937 [10]): 83%
- Activity (U-937 [11]): Active
- inhibition [12]: 48%
- inhibition [13]: 73%

SMILES: O=C1/C(=C/c2cc(Br)c(O)c(Br)c2)CSC/C1=C\c1cc(Br)c(O)c(Br)c1
- Activity [1]: Active
- Activity (U-937 [2]): Active
- Activity [3]: Active
- Activity (U-937 [14]): 9.1%
- inhibition [4]: 73%
- Activity (U-937 [15]): Active
- IC50 (RmtA): 45 µM
- Activity [7]: Active
- Activity (U-937 [8]): 40.7%
- Activity (U-937 [9]): Active
- inhibition (U-937 [10]): 69%
- Activity (U-937 [11]): Active
- inhibition [12]: 59%
- inhibition [13]: 54%

SMILES: COc1cc(/C=C/C(=O)CC(=O)/C=C/c2ccc(O)c(OC)c2)ccc1O [CURCUMIN]
- Activity (U-937 [16]): 25%
- Activity (U-937 [14]): 25.3%
- Activity (U-937 [8]): 8.5%
- Activity (U-937 [17]): inactive
